# Columns and labels:
# Kidney [1] = assay: Drug uptake in kidney of healthy Swiss Webster mouse at 3.7 MBq, iv after 20 mins; assay type: ADME, organism-based; details: in vivo
# How it was run: (§1)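 Uninfected control mice. [11C]-label given into the lateral tail vein in ethanol/saline (1/3) under isoflurane, then mice recovered and moved freely. Killed by cervical dislocation; blood taken by cardiac puncture, spleen, lung, liver and kidney excised, weighed and well-counted. Reported as %ID/g, mean ± SD, n=3.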
# Lung [2] = assay: Drug uptake in lung of healthy Swiss Webster mouse at 3.7 MBq, iv after 60 mins; assay type: ADME, organism-based; details: in vivo, 1 h; how it was run: as §1
# Liver [3] = assay: Drug uptake in liver of healthy Swiss Webster mouse at 3.7 MBq, iv after 20 mins; assay type: ADME, organism-based; details: in vivo; how it was run: as §1
# [4] = Drug uptake in healthy thigh of Swiss Webster thigh infected mouse model infected with methicillin-resistant Staphylococcus aureus BAA1762 at 3.7 MBq, iv after 60 mins; assay type: ADME, organism-based, Thigh muscle; details: in vivo, 1 h
# How it was run: (§2)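 Neutropenic mice (ip cyclophosphamide) given 5×10^5 MRSA cells into the left thigh muscle. [11C]-label given into the lateral tail vein in ethanol/saline (1/3) under isoflurane, then mice recovered and moved freely. Killed by cervical dislocation; muscle from both thighs and blood collected, weighed and well-counted. Reported as %ID/g, mean ± SD, n=3.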
# Blood [5] = assay: Drug uptake in blood of Swiss Webster systemic infected mouse model infected with methicillin-resistant Staphylococcus aureus BAA1762 at 3.7 MBq, iv after 60 mins; assay type: ADME, organism-based; details: in vivo, 1 h
# How it was run: as §1, with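 “Neutropenic mice (ip cyclophosphamide) infected ip with 2×10^7 MRSA cells.” for “Uninfected control mice.”, “organs” for “spleen, lung, liver and kidney”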
# Lung [6] = assay: Drug uptake in lung of healthy Swiss Webster mouse at 3.7 MBq, iv after 20 mins; assay type: ADME, organism-based; details: in vivo; how it was run: as §1
# Lung [7] = assay: Drug uptake in lung of Swiss Webster systemic infected mouse model infected with methicillin-resistant Staphylococcus aureus BAA1762 at 3.7 MBq, iv after 40 mins; assay type: ADME, organism-based; details: in vivo
# How it was run: as §1, with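 “Neutropenic mice (ip cyclophosphamide) infected ip with 2×10^7 MRSA cells.” for “Uninfected control mice.”, “organs” for “spleen, lung, liver and kidney”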
# Lung [8] = assay: Drug uptake in lung of Swiss Webster systemic infected mouse model infected with methicillin-resistant Staphylococcus aureus BAA1762 at 3.7 MBq, iv after 60 mins; assay type: ADME, organism-based; details: in vivo, 1 h
# How it was run: as §1, with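 “Neutropenic mice (ip cyclophosphamide) infected ip with 2×10^7 MRSA cells.” for “Uninfected control mice.”, “organs” for “spleen, lung, liver and kidney”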
# Blood [9] = assay: Drug uptake in blood of Swiss Webster systemic infected mouse model infected with methicillin-resistant Staphylococcus aureus BAA1762 at 3.7 MBq, iv after 40 mins; assay type: ADME, organism-based; details: in vivo
# How it was run: as §1, with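 “Neutropenic mice (ip cyclophosphamide) infected ip with 2×10^7 MRSA cells.” for “Uninfected control mice.”, “organs” for “spleen, lung, liver and kidney”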
# Lung [10] = assay: Drug uptake in lung of healthy Swiss Webster mouse at 3.7 MBq, iv after 40 mins; assay type: ADME, organism-based; details: in vivo; how it was run: as §1
# Blood [11] = assay: Drug uptake in blood of Swiss Webster systemic infected mouse model infected with methicillin-resistant Staphylococcus aureus BAA1762 at 3.7 MBq, iv after 20 mins; assay type: ADME, organism-based; details: in vivo
# How it was run: as §1, with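 “Neutropenic mice (ip cyclophosphamide) infected ip with 2×10^7 MRSA cells.” for “Uninfected control mice.”, “organs” for “spleen, lung, liver and kidney”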
# [12] = Drug uptake in healthy thigh of Swiss Webster thigh infected mouse model infected with methicillin-resistant Staphylococcus aureus BAA1762 at 3.7 MBq, iv after 45 mins; assay type: ADME, organism-based, Thigh muscle; details: in vivo, 0.75 h; how it was run: as §2
# Liver [13] = assay: Drug uptake in liver of Swiss Webster systemic infected mouse model infected with methicillin-resistant Staphylococcus aureus BAA1762 at 3.7 MBq, iv after 40 mins; assay type: ADME, organism-based; details: in vivo
# How it was run: as §1, with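 “Neutropenic mice (ip cyclophosphamide) infected ip with 2×10^7 MRSA cells.” for “Uninfected control mice.”, “organs” for “spleen, lung, liver and kidney”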
# [14] = Drug uptake in infected thigh of Swiss Webster thigh infected mouse model infected with methicillin-resistant Staphylococcus aureus BAA1762 at 3.7 MBq, iv after 15 mins; assay type: ADME, organism-based, Thigh muscle; details: in vivo, 0.25 h; how it was run: as §2
# [15] = Drug uptake in healthy thigh of Swiss Webster thigh infected mouse model infected with methicillin-resistant Staphylococcus aureus BAA1762 at 3.7 MBq, iv after 30 mins; assay type: ADME, organism-based, Thigh muscle; details: in vivo, 0.5 h; how it was run: as §2
# Spleen [16] = assay: Drug uptake in spleen of healthy Swiss Webster mouse at 3.7 MBq, iv after 40 mins; assay type: ADME, organism-based; details: in vivo; how it was run: as §1
# Lung [17] = assay: Drug uptake in lung of Swiss Webster systemic infected mouse model infected with methicillin-resistant Staphylococcus aureus BAA1762 at 3.7 MBq, iv after 20 mins; assay type: ADME, organism-based; details: in vivo
# How it was run: as §1, with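 “Neutropenic mice (ip cyclophosphamide) infected ip with 2×10^7 MRSA cells.” for “Uninfected control mice.”, “organs” for “spleen, lung, liver and kidney”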
# Spleen [18] = assay: Drug uptake in spleen of healthy Swiss Webster mouse at 3.7 MBq, iv after 60 mins; assay type: ADME, organism-based; details: in vivo, 1 h; how it was run: as §1
# Kidney [19] = assay: Drug uptake in kidney of healthy Swiss Webster mouse at 3.7 MBq, iv after 40 mins; assay type: ADME, organism-based; details: in vivo; how it was run: as §1
# Spleen [20] = assay: Drug uptake in spleen of Swiss Webster systemic infected mouse model infected with methicillin-resistant Staphylococcus aureus BAA1762 at 3.7 MBq, iv after 20 mins; assay type: ADME, organism-based; details: in vivo
# How it was run: as §1, with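 “Neutropenic mice (ip cyclophosphamide) infected ip with 2×10^7 MRSA cells.” for “Uninfected control mice.”, “organs” for “spleen, lung, liver and kidney”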
# Blood [21] = assay: Drug uptake in blood of healthy Swiss Webster mouse at 3.7 MBq, iv after 20 mins; assay type: ADME, organism-based; details: in vivo; how it was run: as §1
smiles,measurement,setting,value
CCCCCCc1ccc(Oc2ccccc2[11C]#N)c(O)c1,Drug uptake,Kidney [1],2.22 %ID/cc
same,Drug uptake,Lung [2],1.32 %ID/cc
same,Drug uptake,Liver [3],11.79 %ID/cc
same,Drug uptake,[4],0.33 %ID/cc
same,Drug uptake,Blood [5],0.44 %ID/cc
same,Drug uptake,Lung [6],3.19 %ID/cc
same,Drug uptake,Lung [7],1.78 %ID/cc
same,Drug uptake,Lung [8],2.01 %ID/cc
same,Drug uptake,Blood [9],0.38 %ID/cc
same,Drug uptake,Lung [10],1.75 %ID/cc
same,Drug uptake,Blood [11],0.67 %ID/cc
same,Drug uptake,[12],0.42 %ID/cc
same,Drug uptake,Liver [13],5.25 %ID/cc
same,Drug uptake,[14],0.89 %ID/cc
same,Drug uptake,[15],0.63 %ID/cc
same,Drug uptake,Spleen [16],0.37 %ID/cc
same,Drug uptake,Lung [17],3.28 %ID/cc
same,Drug uptake,Spleen [18],0.19 %ID/cc
same,Drug uptake,Kidney [19],1.41 %ID/cc
same,Drug uptake,Spleen [20],0.71 %ID/cc
same,Drug uptake,Blood [21],0.64 %ID/cc
